Consider 4 molecules from paper PMC10809365 (ACS Omega, 2024).

pIC50: −log10 of the molar value. “Also recorded” adds a separate entry of the source.

Test [1] addresses T1, AbDapE (Acinetobacter baumannii, UniProt A3M8H2). Put plainly: DapE ninhydrin enzyme inhibition assay, AbDapE. It counts as biochemical. Conditions: for Inhibition of AbDapE (in words): tested at 100 μM. The method in brief: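 Purified His-tag-cleaved AbDapE at 8 nM final in 50 mM HEPES pH 7.5, 30 °C. Test compound (DMSO, 5% final) is preincubated with enzyme for 10 min before 2 mM N6-methyl-L,L-SDAP. After 10 min, heat to 100 °C for 1 min, chill, add 2% ninhydrin, 80 °C for 15 min, then read A570.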

The target of test [2] is T1, AbDapE. Put plainly: Thermal shift assay, AbDapE native. It counts as binding. Conditions: for Tm1 AbDapE / Tm2 AbDapE: 16 μM AbDapE + 10× dye. The method in brief:
(§1)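 SYPRO Orange thermal melt at 10× dye in 50 mM HEPES pH 7.5, 10 µL triplicates. Protein is 16 µM for native AbDapE and 6 µM for SeMet AbDapE, with DMSO kept below 5%. Tm comes from the negative first derivative of the melting curves, further differentiated to the third derivative. Ki is calculated from Tm plotted against log[test compound] using a derived van't Hoff equation.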

For a further test, the target named is T2, HiDapE (Haemophilus influenzae, UniProt P44514).
T2 sequence (P44514 1-377): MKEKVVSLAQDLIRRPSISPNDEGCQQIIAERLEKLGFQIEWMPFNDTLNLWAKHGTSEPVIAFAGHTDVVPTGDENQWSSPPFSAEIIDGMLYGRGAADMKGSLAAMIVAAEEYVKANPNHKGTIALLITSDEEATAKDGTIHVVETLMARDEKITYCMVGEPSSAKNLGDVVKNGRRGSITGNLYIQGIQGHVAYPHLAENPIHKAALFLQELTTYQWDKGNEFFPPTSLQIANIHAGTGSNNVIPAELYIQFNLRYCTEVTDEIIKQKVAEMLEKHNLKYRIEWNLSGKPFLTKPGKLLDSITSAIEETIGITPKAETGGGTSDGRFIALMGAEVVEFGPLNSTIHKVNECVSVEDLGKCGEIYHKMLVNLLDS
The test is described as follows: Thermal shift assay, HiDapE. It counts as binding. To be noted: for Tm1 HiDapE / Tm2 HiDapE: 200 nM HiDapE + 10× dye.

Another test addresses AbDapE-SeMet (Acinetobacter baumannii, UniProt A3M8H2). The test is described as follows: Thermal shift assay, AbDapE-SeMet. It counts as binding. To be noted: 6 μM AbDapE-SeMet + 10× dye. Summed up:
as §1

In another test the test system is DapE. Conditions: DapE from E. faecium and E. coli studied; cited from earlier work.

Sequence of AbDapE-SeMet (A3M8H2 whole entry): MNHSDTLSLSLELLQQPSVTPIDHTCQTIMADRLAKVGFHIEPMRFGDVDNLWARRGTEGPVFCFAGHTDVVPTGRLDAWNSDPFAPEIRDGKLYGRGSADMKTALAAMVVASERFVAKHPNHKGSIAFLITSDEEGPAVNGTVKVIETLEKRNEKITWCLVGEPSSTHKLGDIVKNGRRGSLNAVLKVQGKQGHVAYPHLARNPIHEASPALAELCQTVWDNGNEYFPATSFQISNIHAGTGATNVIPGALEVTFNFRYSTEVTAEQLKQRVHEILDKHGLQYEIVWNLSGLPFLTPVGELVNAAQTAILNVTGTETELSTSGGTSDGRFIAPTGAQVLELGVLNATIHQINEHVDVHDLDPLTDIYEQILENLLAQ
T1 sequence (A3M8H2 whole entry): as above

As to `CC(=O)N1CCc2cc(Cl)c(S(=O)(=O)NCCC(C)C)cc21` [1-acetyl-5-chloro-N-isopentylindoline-6-sulfonamide], the “Inhibition of AbDapE (in words)” value at AbDapE [1] is given as “did not inhibit AbDapE significantly”; on AbDapE [1] (listed as indoline sulfonamide) it was “not significantly inhibited; also recorded: did not measurably inhibit”.

Consider `C[C@H](CS)C(=O)N1CCC[C@H]1C(=O)O` [Captopril], for which the “Tm1 AbDapE” value was 41.9 ± 0.1 °C at AbDapE [2] (0.005 μM captopril); 41.9 ± 0.2 °C at AbDapE [2] (0.05 μM captopril); 41.9 ± 0.1 °C on AbDapE [2] (0.1 μM captopril); 41.9 ± 0.2 °C on AbDapE [2] (0.5 μM captopril); 41.9 ± 0.1 °C at AbDapE [2] (0.8 μM captopril); 41.7 ± 0.1 °C on AbDapE [2] (1 μM captopril). The “Tm1 AbDapE” value is 41.7 ± 0.2 °C on AbDapE [2] (3 μM captopril), 41.4 ± 0.1 °C on AbDapE [2] (5 μM captopril), 41.1 ± 0.1 °C at AbDapE [2] (10 μM captopril) and 42.0 ± 0.1 °C on AbDapE [2] (15 μM captopril). Further, the “Tm2 AbDapE” value came to 62.9 ± 0.1 °C at AbDapE [2] (0.005 μM captopril); 63.3 ± 0.7 °C on AbDapE [2] (0.05 μM captopril); 62.6 ± 0.3 °C at AbDapE [2] (0.1 μM captopril); 63.1 ± 0.4 °C at AbDapE [2] (0.5 μM captopril); 62.3 ± 0.1 °C at AbDapE [2] (0.8 μM captopril); 63.4 ± 1.0 °C at AbDapE [2] (1 μM captopril). Besides, the “Tm2 AbDapE” value at AbDapE [2] (3 μM captopril) was determined as 65.1 ± 0.3 °C; at AbDapE [2] (5 μM captopril), 64.1 ± 0.2 °C; on AbDapE [2] (10 μM captopril), 66.6 ± 0.2 °C; at AbDapE [2] (15 μM captopril), 65.5 ± 0.4 °C. In addition, the “Effect on stability of AbDapE, in words” value at AbDapE [2] (thermal shift assays) was “increases the stability”. The pIC50 against AbDapE [1] (AbDapE IC50, ninhydrin assay, 8 nM enzyme, 2 mM N^6-methyl-L,L-SDAP) was 5.92. Besides, the “Mode of inhibition of AbDapE” value at AbDapE [1] (kinetic assays, modified ninhydrin assay) is “competitive inhibitors”. Further, the “Tm1 HiDapE” value was determined as 51.5 ± 0.1 °C at HiDapE (0.005 μM captopril); 50.2 ± 0.6 °C at HiDapE (0.05 μM captopril); 50.0 ± 0.8 °C at HiDapE (0.1 μM captopril); 50.5 ± 0.1 °C at HiDapE (0.5 μM captopril); 50.3 ± 0.5 °C at HiDapE (0.8 μM captopril); 51.2 ± 0.2 °C at HiDapE (1 μM captopril). The “Tm1 HiDapE” value on HiDapE (3 μM captopril) is 52.2 ± 0.1 °C; on HiDapE (5 μM captopril), 53.2 ± 0.2 °C; at HiDapE (10 μM captopril) it was 52.9 ± 0.6 °C. Moreover, the “Tm2 HiDapE” value on HiDapE (0.005 μM captopril) is 78.2 ± 0.1 °C; at HiDapE (0.05 μM captopril), 78.6 ± 0.1 °C; at HiDapE (0.1 μM captopril), 78.1 ± 0.1 °C; at HiDapE (0.5 μM captopril), 78.3 ± 0.1 °C; on HiDapE (0.8 μM captopril), 77.9 ± 0.1 °C; at HiDapE (1 μM captopril) it was 77.8 ± 0.1 °C. Also, the “Tm2 HiDapE” value turned out to be 78.0 ± 0.1 °C at HiDapE (3 μM captopril), 77.8 ± 0.1 °C on HiDapE (5 μM captopril) and 77.9 ± 0.1 °C on HiDapE (10 μM captopril). For the same molecule, the “Effect on stability (Tm) of HiDapE, in words” value at HiDapE (thermal shift assays) is reported as “stabilize HiDapE”. In addition, the “Tm AbDapE-SeMet” value at AbDapE-SeMet (0.005 μM captopril) came to 65.3 ± 0.2 °C; on AbDapE-SeMet (0.05 μM captopril) it was 65.5 ± 0.1 °C; at AbDapE-SeMet (0.1 μM captopril), 65.3 ± 0.2 °C; on AbDapE-SeMet (0.5 μM captopril), 65.1 ± 0.1 °C; on AbDapE-SeMet (0.8 μM captopril) it was 66.1 ± 0.1 °C; on AbDapE-SeMet (1 μM captopril) it was 65.7 ± 0.1 °C. The “Tm AbDapE-SeMet” value on AbDapE-SeMet (3 μM captopril) is 66.4 ± 0.3 °C; at AbDapE-SeMet (5 μM captopril), 67.2 ± 0.2 °C; on AbDapE-SeMet (10 μM captopril), 68.5 ± 0.1 °C.

On to `CCN(CC)C(=S)SSC(=S)N(CC)CC` [disulfiram], for which the “Effect on Tm values of DapE, in words” value in the test on DapE is given as “lowering of the Tm values”.

Turning to `Cc1ccccc1C(OCCN(C)C)c1ccccc1` (stereo not shown) [orphenadrine], in the test on DapE, the “Effect on Tm values of DapE, in words” value is on record as “lowering of the Tm values”.

A word on the pIC50: it is −log10 of the IC50, conventionally taken in molar units. Read a high pIC50 as a low IC50.
